Results from article PMC11838921 (Journal of agricultural and food chemistry, 2024).

Tests used:
antiphenamacril mAb = assay: ic-ELISA for sensitivity and specificity of the mAb; format: binding, Balb/c mice; settings: for Cross-reactivity: CR = IC50(analyte)/IC50(structural analogue) x 100%; for IC50: ic-ELISA, standards in 10% methanol-PBS
Method in brief: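 Ic-ELISA with purified mAb (ascites, Protein G column). Phenamacril standards at 0–500 ng/mL (500 to 1.95 in twofold steps) in 10% methanol-PBS; 50 μL standard and 50 μL mAb per well. IC50 taken as sensitivity. Cross-reactivity run with four methoxyacrylate analogues: IC50(analyte)/IC50(analogue) × 100%.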

Au@PDA-mAb probe [1] = assay: dr-ICGA on wheat flour samples; format: binding; settings: n = 5
Method in brief: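 Phenamacril-free flour (5 g, confirmed by LC-MS/MS) in 10 mL ultrapure water, vortexed 2 min, spiked with standard to 0.0125–0.20 mg/kg; water-only blank at 0 mg/kg. Residue redissolved in 1 mL 10% methanol-PBS, then diluted 10-fold. 100 μL applied to the strip. Read by eye as −, ± or +, with cut-offs <0.05, 0.05–0.1 and >0.1 mg/kg.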

[2] = Jiangxi red soil; cited from earlier work
Au@PDA-mAb probe [3] = assay: dual-readout immunochromatographic strip; format: binding
Method in brief: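 Standards and analogues at 0.63–20 ng/mL in PBS with 10% methanol were applied to the strip sample pad (100 μL). Au@PDA-mAb probe sat on the conjugate pad. T line held phenamacril-OVA plus QDs-OVA; C line held anti-mouse IgG. Colour read by eye as T-line red loss against the C line. Fluorescence read as green T-line intensity under UV.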

antisera = assay: ic-ELISA of antiserum of the immunized mouse; format: binding, Balb/c mice; settings: phenamacril at 1 μg/mL, mouse used for fusion (titer 80,000)
[4] = activated sludge; cited from earlier work

## CO/C=C(/C(=O)OC)c1ccccc1Oc1cc(Oc2ccccc2C#N)ncn1 [Azoxystrobin]
Antiphenamacril mAb
  Cross-reactivity: <0.35%
  IC50: >5,000 ng/mL
Antiphenamacril mAb; listed as azoxystrobin
  Cross-reactivity: < 0.35%

## COc1c(F)c(F)c(C(=O)NCc2ncc(C(F)(F)F)cc2Cl)c(F)c1F [Fluopimomide]
Antiphenamacril mAb
  Cross-reactivity: <0.35%
  IC50: >5,000 ng/mL
Antiphenamacril mAb; listed as fluopimomide
  Cross-reactivity: < 0.35%

## CCOC(=O)C(C#N)=C(N)c1ccccc1 [Phenamacril, 2-cyano-3-amino-3-phenylacrylic acetate]
Au@PDA-mAb probe [1]; wheat flour spiked 0.0125 mg/kg
  dr-ICGA visual result (dilute 10 times): −, −, −, −, −,
Au@PDA-mAb probe [1]; wheat flour spiked 0.025 mg/kg
  dr-ICGA visual result (dilute 10 times): −, ± , −, ± , −,
Au@PDA-mAb probe [1]; wheat flour spiked 0.05 mg/kg
  dr-ICGA visual result (dilute 10 times): ±, ± , ± , ± , ± ,
Au@PDA-mAb probe [1]; wheat flour spiked 0.1 mg/kg
  dr-ICGA visual result (dilute 10 times): ±, + , + , + , + ,
Au@PDA-mAb probe [1]; wheat flour spiked 0.2 mg/kg
  dr-ICGA visual result (dilute 10 times): +, + , + , + , + ,
[2]
  mobility in soil: moderately mobile
Antiphenamacril mAb
  Cross-reactivity: 100%
  IC50: 17.46 ng/mL
Au@PDA-mAb probe [3]; 20 ng/mL loaded, visual and UV readout
  reaction on the T line of the dual-readout strip: strong positive reaction on the T line
Au@PDA-mAb probe [3]; dr-ICGA, colorimetric and fluorescent readout, within 10 min
  limit of detection (cutoff value): 5 ng/mL
antisera
  inhibition rate: approximately 70.8%
[4]
  degradation: degrades slowly

## CO/C=C(/C(=O)OC)c1ccccc1COc1cccc(C(F)(F)F)n1 [Picoxystrobin]
Antiphenamacril mAb
  Cross-reactivity: <0.35%
  IC50: >5,000 ng/mL
Antiphenamacril mAb; listed as picoxystrobin
  Cross-reactivity: < 0.35%

## COC(=O)N(OC)c1ccccc1COc1ccn(-c2ccc(Cl)cc2)n1 [Pyraclostrobin]
Antiphenamacril mAb
  Cross-reactivity: <0.35%
  IC50: >5,000 ng/mL
Antiphenamacril mAb; listed as pyraclostrobin
  Cross-reactivity: < 0.35%
